We go through twelve compounds from ChEMBL document CHEMBL1125386, “Small atrial natriuretic peptide analogues: design, synthesis, and structural requirements for guanylate cyclase activation” (J Med Chem, 1992).

Where a SMILES comes first, the peptide text is derived from it. A value given as a limit tells only on which side of the number the result lay.

For data set [1], the species on record is Oryctolagus cuniculus. The data set is described as follows: In vitro vasorelaxant potency at dose 10 e -8 to 10 e-4 M using rabbit aortic rings precontracted with histamine. The format is functional. The following applies: Aorta. Summed up: (§1)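 Rabbit aortic rings (4–5 mm) in Krebs-Henseleit buffer, gassed 95:5 O2/CO2, pH 7.4, isometric tension, baseline 2 g held 2 h. Rings contracted with 3 μM histamine, then six cumulative half-log peptide increments over 90 min, range 10⁻⁸ to 10⁻⁴ M. Triplicate determinations.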

A short description of data set [2]: (§2) In vitro Biological half-life in crude homogenate of rabbit renal cortex. The format is ADME, tissue-based, Oryctolagus cuniculus.
Data set [3] relates to Atrial natriuretic peptide receptor 1 (Oryctolagus cuniculus). As to the kind of experiment: Binding affinity towards the low-affinity site atrionatriuretic peptide receptor 1 of rabbit adrenal membrane.
For data set [4], the species on record is Oryctolagus cuniculus. As to the kind of experiment: Compound was evaluated for the intrinsic vasorelaxation (i.vr) in a standard tissue bath preparation using rabbit aortic rings precontracted with histamine. The format is functional, Aorta. Summed up: as §1
A short description of data set [5]: as §2. The format is ADME, Oryctolagus cuniculus.

In the data set filed under Oryctolagus cuniculus [1], `CC[C@H](C)[C@@H]1NC(=O)[C@H](CCCN=C(N)N)NC(=O)CNC(=O)CNC(=O)[C@H](Cc2ccccc2)NC(=O)[C@@H](NC(=O)[C@H](CO)NC(=O)[C@@H](N)CO)CSSC[C@@H](C(=O)N[C@@H](Cc2ccccc2)C(=O)N[C@@H](CCCN=C(N)N)C(=O)O)NC(=O)[C@H]([C@@H](C)CC)NC(=O)[C@H](CCCN=C(N)N)NC(=O)[C@H](CC(=O)O)NC1=O` gave an EC50 of 3000 nM. The compound further showed a half-life in data set [2] of 4.7 min. In the case of `CC[C@H](C)[C@@H]1NC(=O)[C@@H](CCCN=C(N)N)NC(=O)CNC(=O)CNC(=O)[C@@H](Cc2ccccc2)NC(=O)C(C(C)C)NC(=O)[C@H](NC(=O)[C@H](CO)NC(=O)[C@@H](N)CO)CSSC[C@H](C(=O)N[C@H](Cc2ccccc2)C(=O)N[C@H](CCCN=C(N)N)C(=O)O)NC(=O)[C@@H]([C@@H](C)CC)NC(=O)[C@H](CCCN=C(N)N)NC(=O)[C@@H](CC(=O)O)NC1=O` (stereo in doubt), the KL in data set [3] was determined as 130 nM. The compound further had an EC50 in the data set listed under Oryctolagus cuniculus [1] of 24 nM. H-SSCFG-OH: in the data set filed under Oryctolagus cuniculus [4], the Intrinsic vasorelaxation is 0.03 fraction of rANP max.

With `CC[C@H](C)[C@@H]1NC(=O)[C@H](CCCN=C(N)N)NC(=O)CNC(=O)CNC(=O)[C@H](Cc2ccccc2)NC(=O)[C@@H](NC(=O)[C@H](CO)NC(=O)[C@@H](N)CO)CSSC[C@@H](C(=O)O)NC(=O)[C@H](CCCN=C(N)N)NC(=O)[C@H](Cc2ccccc2)NC(=O)[C@H]([C@@H](C)CC)NC(=O)[C@H](CCCN=C(N)N)NC(=O)[C@H](CC(=O)O)NC1=O`, the EC50 in the data set listed under Oryctolagus cuniculus [1] amounted to 2000 nM. Also, in data set [5], the half-life was below 2 min. In turn, `CC[C@H](C)[C@@H]1NC(=O)[C@H](CCCN=C(N)N)NC(=O)CNC(=O)CNC(=O)[C@H](Cc2ccccc2)NC(=O)CNC(=O)[C@@H](NC(=O)[C@H](CO)NC(=O)[C@@H](N)CO)CSSC[C@@H](C(=O)N[C@@H](Cc2ccccc2)C(=O)N[C@@H](CCCN=C(N)N)C(=O)O)NC(=O)[C@H]([C@@H](C)CC)NC(=O)[C@H](CCCN=C(N)N)NC(=O)[C@H](CC(=O)O)NC1=O` returned an EC50 in the data set filed under Oryctolagus cuniculus [1] of 120 nM. Besides, the half-life in data set [2] was found to be 3.2 min. In the case of H-RIDRIG-OH, the Intrinsic vasorelaxation in the data set filed under Oryctolagus cuniculus [4] was 0.7 fraction of rANP max. Turning to `CC[C@H](C)[C@@H]1NC(=O)[C@H](CCCN=C(N)N)NC(=O)CNC(=O)CNC(=O)[C@@H](Cc2ccccc2)NC(=O)[C@@H](NC(=O)[C@H](CO)NC(=O)[C@@H](N)CO)CSSC[C@@H](C(=O)N[C@@H](Cc2ccccc2)C(=O)N[C@@H](CCCN=C(N)N)C(=O)O)NC(=O)[C@H]([C@@H](C)CC)NC(=O)[C@H](CCCN=C(N)N)NC(=O)[C@H](CC(=O)O)NC1=O`, the EC50 in the data set filed under Oryctolagus cuniculus [1] was above 10000 nM. In data set [2], the half-life was 5.8 min. For `CC[C@H](C)[C@@H]1NC(=O)[C@@H](CCCN=C(N)N)NC(=O)CNC(=O)CNC(=O)[C@@H](Cc2ccccc2)NC(=O)C(C)NC(=O)[C@H](NC(=O)[C@H](CO)NC(=O)[C@@H](N)CO)CSSC[C@H](C(=O)N[C@H](Cc2ccccc2)C(=O)N[C@H](CCCN=C(N)N)C(=O)O)NC(=O)[C@@H]([C@@H](C)CC)NC(=O)[C@H](CCCN=C(N)N)NC(=O)[C@@H](CC(=O)O)NC1=O` (stereo in doubt), the KL in data set [3] stood at 710 nM. Also, the response in the data set listed under Oryctolagus cuniculus [1] was half-maximal at 360 nM (EC50). In data set [2], this compound came in with a half-life of 5.3 min.

On to H-SSCFGGR-OH, for which the Intrinsic vasorelaxation in the data set listed under Oryctolagus cuniculus [4] was 0 fraction of rANP max. With `NC(=O)C[C@H](N)C(=O)N[C@@H](CO)C(=O)N[C@@H](Cc1ccccc1)C(=O)N[C@@H](CCCN=C(N)N)C(=O)O` (H-NSFR-OH), the Intrinsic vasorelaxation in the data set listed under Oryctolagus cuniculus [4] is 0.16 fraction of rANP max. On to H-FGGRIDRI-OH, for which, in the data set listed under Oryctolagus cuniculus [4], the Intrinsic vasorelaxation was 0.57 fraction of rANP max. Take `CC[C@H](C)[C@@H]1NC(=O)[C@H](CCCN=C(N)N)NC(=O)CNC(=O)CNC(=O)[C@H](Cc2ccccc2)NC(=O)CN(C)C(=O)[C@@H](NC(=O)[C@H](CO)NC(=O)[C@@H](N)CO)CSSC[C@@H](C(=O)N[C@@H](Cc2ccccc2)C(=O)N[C@@H](CCCN=C(N)N)C(=O)O)NC(=O)[C@H]([C@@H](C)CC)NC(=O)[C@H](CCCN=C(N)N)NC(=O)[C@H](CC(=O)O)NC1=O`: the EC50 in the data set filed under Oryctolagus cuniculus [1] is above 1000 nM.

The term EC50 denotes the concentration giving half of the maximal effect. A higher EC50 goes with a less potent agent. As a reminder, the half-life is how long it takes for the measured level to halve. A high value points to slow decline.
